“And” between values parts separate entries of the source, which are not always exact repeats. Identical values can stand only once.
Tests used:
U2OS = assay: Multiplex assay against U2OS; format: toxicity, cell-based; details: human
In short: (§1)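 At seeding, live cells were stained with Hoechst33342, BioTracker Green Microtubule Cytoskeleton Dye, MitoTracker Red and Annexin V Alexa Fluor 680. After compound addition they were imaged on a CQ1 microscope at 37°C and 5% CO2, and CellPathfinder machine-learning gating sorted them into Hoechst high-intensity objects or normal cells, with normal cells further split into healthy, pyknosed or fragmented nuclei and pyknosed cells into mitotic or apoptotic. Tubulin, mitochondrial-mass and membrane-permeability phenotypes are given as per cents of cells with healthy nuclei.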

HEK-293T = assay: Multiplex assay against HEK293T; format: toxicity, cell-based; details: human; in short: as §1
[1] = 24 h, 10 µM, compound concentration 10 uM
[2] = 48 h, 1 µM, compound concentration 1 uM
[3] = 48 h, 10 µM, compound concentration 10 uM
[4] = 12 h, 1 µM, compound concentration 1 uM
[5] = 12 h, 10 µM, compound concentration 10 uM
[6] = 24 h, 1 µM, compound concentration 1 uM

Cc1onc(-c2ccccc2Cl)c1C(=O)N(C)c1ccc(Cl)cc1
Population Fragmented Nuclei (%) (U2OS; [1]): 26% and 20%
Population Healthy Nuclei (%) (U2OS; [1]): 62% and 66%
Population Hoechst High Intensity Objects (%) (U2OS; [1]): 3%
Population Membrane Permeable-Phenotype (%) (U2OS; [1]): 11% and 8%
Population Mitochondria Different-Phenotype (%) (U2OS; [1]): 6% and 7%
Population Mitotic Cells (%) (U2OS; [1]): 27% and 35%
Population Normal (%) (U2OS; [1]): 96%
Population Pyknosed Nuclei (%) (U2OS; [1]): 11% and 13%
Population Tubulin-Different-Phenotype (%) (U2OS; [1]): 4% and 7%
Total Cell Count (U2OS; [1]): 299 and 129
Population Apoptotic (%) (U2OS; [2]): 87% and 89%
Population Fragmented Nuclei (%) (U2OS; [2]): 16% and 12%
Population Healthy Nuclei (%) (U2OS; [2]): 75%
Population Hoechst High Intensity Objects (%) (U2OS; [2]): 2% and 1%
Population Membrane Permeable-Phenotype (%) (U2OS; [2]): 4% and 1%
Population Mitochondria Different-Phenotype (%) (U2OS; [2]): 3% and 2%
Population Mitotic Cells (%) (U2OS; [2]): 12% and 10%
Population Normal (%) (U2OS; [2]): 97% and 98%
Population Pyknosed Nuclei (%) (U2OS; [2]): 7% and 11%
Population Tubulin-Different-Phenotype (%) (U2OS; [2]): 2% and 1%
Total Cell Count (U2OS; [2]): 450 and 252
Population Apoptotic (%) (U2OS; [3]): 69% and 90%
Population Fragmented Nuclei (%) (U2OS; [3]): 22% and 23%
Population Healthy Nuclei (%) (U2OS; [3]): 67% and 65%
Population Hoechst High Intensity Objects (%) (U2OS; [3]): 3% and 2%
Population Membrane Permeable-Phenotype (%) (U2OS; [3]): 10% and 9%
Population Mitochondria Different-Phenotype (%) (U2OS; [3]): 5%
Population Mitotic Cells (%) (U2OS; [3]): 30% and 10%
Population Normal (%) (U2OS; [3]): 96% and 97%
Population Pyknosed Nuclei (%) (U2OS; [3]): 9% and 11%
Population Tubulin-Different-Phenotype (%) (U2OS; [3]): 4% and 3%
Total Cell Count (U2OS; [3]): 413 and 182
Population Apoptotic (%) (HEK-293T; [4]): 35% and 37%
Population Fragmented Nuclei (%) (HEK-293T; [4]): 8% and 3%
Population Healthy Nuclei (%) (HEK-293T; [4]): 79% and 84%
Population Hoechst High Intensity Objects (%) (HEK-293T; [4]): 9% and 6%
Population Membrane Permeable-Phenotype (%) (HEK-293T; [4]): 0%
Population Mitochondria Different-Phenotype (%) (HEK-293T; [4]): 41% and 59%
Population Mitotic Cells (%) (HEK-293T; [4]): 64% and 62%
Population Normal (%) (HEK-293T; [4]): 90% and 93%
Population Pyknosed Nuclei (%) (HEK-293T; [4]): 12%
Population Tubulin-Different-Phenotype (%) (HEK-293T; [4]): 25%
Total Cell Count (HEK-293T; [4]): 375 and 320
Population Apoptotic (%) (HEK-293T; [5]): 38% and 45%
Population Fragmented Nuclei (%) (HEK-293T; [5]): 7% and 4%
Population Healthy Nuclei (%) (HEK-293T; [5]): 79% and 80%
Population Hoechst High Intensity Objects (%) (HEK-293T; [5]): 12% and 6%
Population Membrane Permeable-Phenotype (%) (HEK-293T; [5]): 0%
Population Mitochondria Different-Phenotype (%) (HEK-293T; [5]): 49% and 65%
Population Mitotic Cells (%) (HEK-293T; [5]): 61% and 54%
Population Normal (%) (HEK-293T; [5]): 87% and 93%
Population Pyknosed Nuclei (%) (HEK-293T; [5]): 13% and 14%
Population Tubulin-Different-Phenotype (%) (HEK-293T; [5]): 43% and 35%
Total Cell Count (HEK-293T; [5]): 357 and 330
Population Apoptotic (%) (HEK-293T; [6]): 23% and 42%
Population Fragmented Nuclei (%) (HEK-293T; [6]): 9% and 5%
Population Healthy Nuclei (%) (HEK-293T; [6]): 81%
Population Hoechst High Intensity Objects (%) (HEK-293T; [6]): 5% and 3%
Population Membrane Permeable-Phenotype (%) (HEK-293T; [6]): 1%
Population Mitochondria Different-Phenotype (%) (HEK-293T; [6]): 21% and 44%
Population Mitotic Cells (%) (HEK-293T; [6]): 76% and 57%
Population Normal (%) (HEK-293T; [6]): 94% and 96%
Population Pyknosed Nuclei (%) (HEK-293T; [6]): 9% and 12%
Population Tubulin-Different-Phenotype (%) (HEK-293T; [6]): 14% and 18%
Total Cell Count (HEK-293T; [6]): 523 and 383
Population Apoptotic (%) (HEK-293T; [1]): 45% and 29%
Population Fragmented Nuclei (%) (HEK-293T; [1]): 8% and 7%
Population Healthy Nuclei (%) (HEK-293T; [1]): 79% and 82%
Population Hoechst High Intensity Objects (%) (HEK-293T; [1]): 5% and 3%
Population Membrane Permeable-Phenotype (%) (HEK-293T; [1]): 1% and 0%
Population Mitochondria Different-Phenotype (%) (HEK-293T; [1]): 32% and 47%
Population Mitotic Cells (%) (HEK-293T; [1]): 54% and 70%
Population Normal (%) (HEK-293T; [1]): 94% and 96%
Population Pyknosed Nuclei (%) (HEK-293T; [1]): 12% and 9%
Population Tubulin-Different-Phenotype (%) (HEK-293T; [1]): 20%
Total Cell Count (HEK-293T; [1]): 478 and 413
Population Apoptotic (%) (HEK-293T; [2]): 21% and 31%
Population Fragmented Nuclei (%) (HEK-293T; [2]): 14% and 11%
Population Healthy Nuclei (%) (HEK-293T; [2]): 79% and 82%
Population Hoechst High Intensity Objects (%) (HEK-293T; [2]): 2%
Population Membrane Permeable-Phenotype (%) (HEK-293T; [2]): 0% and 1%
Population Mitochondria Different-Phenotype (%) (HEK-293T; [2]): 11% and 23%
Population Mitotic Cells (%) (HEK-293T; [2]): 78% and 68%
Population Normal (%) (HEK-293T; [2]): 97%
Population Pyknosed Nuclei (%) (HEK-293T; [2]): 6% and 5%
Population Tubulin-Different-Phenotype (%) (HEK-293T; [2]): 9% and 12%
Total Cell Count (HEK-293T; [2]): 932 and 620
Population Apoptotic (%) (HEK-293T; [3]): 33% and 20%
Population Fragmented Nuclei (%) (HEK-293T; [3]): 14% and 12%
Population Healthy Nuclei (%) (HEK-293T; [3]): 76% and 81%
Population Hoechst High Intensity Objects (%) (HEK-293T; [3]): 3%
Population Membrane Permeable-Phenotype (%) (HEK-293T; [3]): 1% and 0%
Population Mitochondria Different-Phenotype (%) (HEK-293T; [3]): 16% and 25%
Population Mitotic Cells (%) (HEK-293T; [3]): 66% and 79%
Population Normal (%) (HEK-293T; [3]): 96%
Population Pyknosed Nuclei (%) (HEK-293T; [3]): 8% and 6%
Population Tubulin-Different-Phenotype (%) (HEK-293T; [3]): 15% and 16%
Total Cell Count (HEK-293T; [3]): 755 and 652
